Our source for the Ki values is ChEMBL document CHEMBL1122482, “Optical resolution, absolute configuration, and activity of the enantiomers of proxyphylline” (J Med Chem, 1983).

Assay [1] in a line: Inhibition of human lung high-affinity cAMP phosphodiesterases (0.5-2 uM/L). In short, it runs like this:
(§1)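 Enzyme source was lung cytosol from homogenized unaffected tissue of a patient undergoing total pulmectomy for pulmonary carcinoma. Phosphodiesterase activity was measured essentially by the Thompson and Appleman method. Substrates were cAMP or cGMP at 0.5–2 μmol/L for the high-affinity form and 10–50 μmol/L for the low-affinity form. Inhibitor was added at 0.25–1.0 mmol/L. K_I came from Dixon plots of initial rates.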

The target in assay [2] is cGMP-dependent 3',5'-cyclic phosphodiesterase (Homo sapiens, UniProt O00408). The experiment in a line: Inhibition of human lung low-affinity cGMP phosphodiesterases (10-50 uM/L). In short, it runs like this: as §1
Chain of cGMP-dependent 3',5'-cyclic phosphodiesterase (O00408 whole entry): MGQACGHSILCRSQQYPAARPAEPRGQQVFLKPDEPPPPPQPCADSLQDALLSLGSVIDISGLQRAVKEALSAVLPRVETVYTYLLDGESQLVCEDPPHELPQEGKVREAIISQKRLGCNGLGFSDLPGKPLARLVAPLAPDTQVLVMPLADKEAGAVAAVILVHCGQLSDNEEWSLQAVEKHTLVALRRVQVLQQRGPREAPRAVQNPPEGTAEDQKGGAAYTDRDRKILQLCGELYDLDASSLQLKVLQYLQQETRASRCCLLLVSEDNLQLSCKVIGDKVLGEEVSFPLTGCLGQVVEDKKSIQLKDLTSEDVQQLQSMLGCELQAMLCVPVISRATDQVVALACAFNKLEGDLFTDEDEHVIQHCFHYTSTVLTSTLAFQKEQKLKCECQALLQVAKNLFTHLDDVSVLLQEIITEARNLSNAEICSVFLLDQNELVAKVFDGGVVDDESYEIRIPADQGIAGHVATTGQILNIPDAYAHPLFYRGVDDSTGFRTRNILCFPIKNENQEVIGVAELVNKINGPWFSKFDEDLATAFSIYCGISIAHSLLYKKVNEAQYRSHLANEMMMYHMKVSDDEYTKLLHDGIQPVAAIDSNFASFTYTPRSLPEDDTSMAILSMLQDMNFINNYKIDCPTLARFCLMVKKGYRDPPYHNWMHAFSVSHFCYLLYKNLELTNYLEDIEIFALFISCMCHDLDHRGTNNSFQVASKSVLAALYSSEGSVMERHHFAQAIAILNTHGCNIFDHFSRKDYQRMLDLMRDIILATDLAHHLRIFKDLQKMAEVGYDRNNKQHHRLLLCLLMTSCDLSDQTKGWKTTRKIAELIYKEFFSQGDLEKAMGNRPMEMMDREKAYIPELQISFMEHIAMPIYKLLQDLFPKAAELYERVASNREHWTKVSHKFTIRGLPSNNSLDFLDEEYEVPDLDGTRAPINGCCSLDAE
Assay [3] addresses cGMP-specific 3',5'-cyclic phosphodiesterase (Homo sapiens, UniProt O76074). The experiment in a line: Inhibition of human lung high-affinity cGMP phosphodiesterases (0.5-2 uM/L). In short, it runs like this: as §1

Molecules are shown by their SMILES.

The Ki is the equilibrium dissociation constant of an inhibitor or competing ligand from its target. Read a low Ki as a stronger hold on the target. As for `C[C@@H](O)Cn1cnc2c1c(=O)n(C)c(=O)n2C` [(R)-PROXYPHYLLINE], the Ki in assay [1] came out at 500 µM; in assay [2], 600 µM; in assay [3] it was 600 µM.

For `CC(O)Cn1cnc2c1c(=O)n(C)c(=O)n2C` (centres undefined) [PROXYPHYLLINE], the Ki in assay [1] came to 500 µM; in assay [2], 600 µM; in assay [3], 600 µM.

Take `C[C@H](O)Cn1cnc2c1c(=O)n(C)c(=O)n2C` [(S)-PROXYPHYLLINE]: the Ki in assay [1] was determined as 400 µM; in assay [2], 700 µM; in assay [3], 600 µM.
